# Published values pooled from the literature.
# Compare with care: the assays were run in different laboratories.
# Target: Tyrosine-protein kinase Lyn (LYN, Homo sapiens, UniProt P07948)
Compound,test,conditions,remaining binding [%]
CC1CCCN1c1nccc(-c2cnn3ncccc23)n1 (stereo not drawn),binding,1 µM,84
C[C@@H](c1ccc(-n2cnc3c(N)ncnc32)cc1)N1CCc2nn(C)c(Cc3ccccc3)c2C1=O,"binding, competition with immobilised ligand",0.1 µM,100
COCCOc1nc(-c2ccc(Cl)nc2)nc2c1CN(C(=O)c1ncn3ccccc13)CC2,"cell-free assay, competition with immobilised ligand",0.1 µM,73
CCN1CCN(Cc2ccc(C(=O)Nc3ccc(C)c(Oc4ccc5c(c4)CC(=O)N5)c3)cc2C(F)(F)F)CC1,"binding, competition with immobilised ligand",1 µM,52
O=c1nc(-c2ccccn2)sc2ccccc12,"cell-free assay, competition with immobilised ligand",1 µM,100
O=C(c1ccc(Nc2ncc(Cl)c(-c3cc4ccccc4s3)n2)cc1)N1CCC(N2CCCC2)CC1,"binding, competition with immobilised ligand",1 µM,83
C[C@H]1CCN(c2nccc(-c3cnn4ncccc34)n2)C1,binding,1 µM,64
COc1cc(-c2cn(C3CCc4c(F)cccc4N(CC(F)(F)F)C3=O)nn2)ccc1-n1cnc(C)c1 (stereo not drawn),"cell-free assay, competition with immobilised ligand",1 µM,100
CN(C)c1nccc(-c2cnc3ncccn23)n1,binding,1 µM,100
O=C(Nc1c[nH]nc1C(=O)NC1CCNCC1)c1cc(F)cc(F)c1,"binding, competition with immobilised ligand",1 µM,100
Nc1ncc2c(n1)-c1c([nH]c3ccc(C#CC4CC4)cc13)CCCC2,"binding, competition with immobilised ligand",1 µM,93
CSc1cccnc1N1CCN(Cc2nc3ccccc3[nH]2)CC1,"cell-free assay, competition with immobilised ligand",1 µM,95
N[C@@H]1CCN(c2nccc(-c3cnn4ncccc34)n2)C1,binding,1 µM,100
FC(F)(F)Oc1cccc(-c2cnc3ccc(-c4ccncc4)nn23)c1,"cell-free assay, competition with immobilised ligand",5 µM,93
CO[C@@H](C)c1c(Nc2ccc([C@@H](N(C)C(=O)C3CCS(=O)(=O)CC3)C(F)(F)F)cc2)cnc2cc(Cl)nn12,"cell-free assay, competition with immobilised ligand",1 µM,97
F[C@@H]1CCN(c2nccc(-c3cnn4ncccc34)n2)C1,binding,1 µM,87
COc1cnc(Nc2cccc(S(N)(=O)=O)c2)nc1N1CCN(c2ccccc2)C(=O)C1,"binding, competition with immobilised ligand",1 µM,100
Cc1ccc(-n2nc(C(C)(C)C)cc2NC(=O)Nc2ccc(-n3c(N)c(C(N)=O)c4nc5ccccc5nc43)cc2)cc1,"cell-free assay, competition with immobilised ligand",1 µM,0.85
CN(c1nccc(-c2cnn3ncccc23)n1)C1CC1,binding,1 µM,86
CCCCN(CCCC)C(=O)CN1C[C@@H](c2cc(OC)c3c(c2)OCO3)[C@H](C(=O)O)[C@H]1CC(C)(C)CCC,"cell-free assay, competition with immobilised ligand",1 µM,75.1
O=C(NCCCN1CCOCC1)c1ccc(Nc2nccc(-c3cc4ccccc4s3)n2)cc1,"binding, competition with immobilised ligand",1 µM,94
c1cnn2ncc(-c3ccnc(N4CCC45COC5)n3)c2c1,binding,1 µM,88
O=C(Nc1cnc(Oc2ccc(F)cc2)nc1)N1CCc2ncccc2[C@@H]1c1ccc(F)cc1,"cell-free assay, competition with immobilised ligand",1 µM,82
O=C(c1ccc(Nc2ncc(Cl)c(-c3ccc(Cl)s3)n2)cc1)N1CCC(N2CCCC2)CC1,"binding, competition with immobilised ligand",1 µM,87
